Screening data (PubChem BioAssay)
Env fusion inh: blocks HIV Env-driven cell-cell fusion | AID 651610 | 360,000 tested, 1.1% active | HeLa-JRFL Env/CEM21 cell fusion, luciferase | inhibition, % at 12.3 µM;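 active means mean replicate inhibition score of at least 50 and every replicate individually at or above 50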;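 further: 0% = plate neutral controls and 100% = maraviroc near 300 nM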
Rtt109 HAT inh: inhibitors of Candida albicans Rtt109/Vps75 histone acetyltransferase | Q5AAJ8 | 330,000 tested, 0.16% active | AID 540336 | purified Rtt109/Vps75, ThioGlo CoA-SH fluorescence, 4 h | inhibition, % at 34.9 µM;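 active means inhibition of at least 50% in every replicate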
Target sequence (Q5AAJ8 whole entry, looked up): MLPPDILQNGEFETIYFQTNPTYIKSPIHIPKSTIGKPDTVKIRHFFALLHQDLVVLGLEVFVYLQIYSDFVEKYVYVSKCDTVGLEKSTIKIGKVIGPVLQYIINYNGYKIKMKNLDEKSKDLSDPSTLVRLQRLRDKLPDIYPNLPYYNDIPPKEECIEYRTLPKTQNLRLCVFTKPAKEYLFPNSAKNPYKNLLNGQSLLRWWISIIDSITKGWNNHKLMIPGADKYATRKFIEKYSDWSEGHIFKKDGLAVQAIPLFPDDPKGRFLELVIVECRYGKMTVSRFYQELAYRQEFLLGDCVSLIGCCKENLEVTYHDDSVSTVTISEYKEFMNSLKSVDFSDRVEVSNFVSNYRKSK
Arr AP2 block: inhibitors of human beta-arrestin and AP2 interaction; FITC-arrestin peptide / GST-AP2 beads, flow cytometry; AP2 beta2 appendage carries R879A mutation; inhibition, % at 10 µM; 340,000 tested, 0.31% active;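 active means inhibition above a set limit, near 3 SD of compounds lacking own fluorescence, cut at about 54% in these data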;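 further: plate controls were DMSO wells for no effect and 5 µM unlabelled arrestin peptide for full effect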
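System: GST-AP2 R879A glutathione beads | Also added: FITC-arrestin peptide, 50 nM | Times: 12 min plus 1 h, RT | Signal: Bead flow cytometry, FITC channel | Buffer or medium: PBS with 0.05% Tween 20 and 0.1% BSA | Read-out basis: Percent drop in bead-associated FITC signal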
N-glyco inh: N-linked glycosylation inhibition | reporter increase, % at 12.5 µM | D54 ERlucT glycosylation luciferase reporter, 24 h; percent of 100 nM tunicamycin response | 360,000 tested, 0.23% active;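 active means mean luciferase reporter signal, scaled so untreated is 0 and the glycosylation-blocking control 100, at or above a set limit in every replicate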;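 further: luciferase carries N-glycosylation sites so blocking glycosylation raises the light; 0% = median of neutral control wells and 100% = median of 100 nM tunicamycin wells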
PfHsp90 set2: inhibits growth of yeast expressing Plasmodium falciparum Hsp90. S. cerevisiae expressing PfHsp90, BacTiter-Glo ATP, 48 h; yeast lacking PDR1 and PDR3 efflux regulators. inhibition, % at 9.4 µM. 310,000 tested, 0.32% active. AID 504621;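 active means every replicate shows inhibition above about 80%, whatever the replicate mean, limit read from the data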;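 further: 0% = DMSO neutral controls and 100% = 20 µM radicicol positive controls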
PAX8 reporter: PAX8 transcriptional activity inhibition | AID 652154 | RMG-I TPO-luciferase reporter, SteadyGlo, 24 h | 360,000 tested, 1.2% active | inhibition, % at 12.6 µM;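 active means mean replicate inhibition at least 60% with every replicate also reaching 60%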;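 further: luciferase light reporting Pax8 driven TPO promoter activity; plate controls were median of neutral control wells for no effect and mitoxantrone controls for full effect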
Numbers without * were called inactive; ? = inconclusive; · = no result shown; [ ] = remark or other dose. Compounds with a hit are over-represented: about 2.3% of the library has one in this group of screens.

SMILES	Env fusion inh	Rtt109 HAT inh	Arr AP2 block	N-glyco inh	PfHsp90 set2	PAX8 reporter
CCOC(=O)c1cnc2c(ccc3ccccc32)c1NCCCN(C)C	-178	-4	6	98*	-16	-41
CC(=O)Nc1ccccc1O	14	2	7	3	-1	-22
C[C@@H]1CCCCO[C@@H](CN(C)Cc2ccc(C(F)(F)F)cc2)[C@@H](C)CN([C@@H](C)CO)C(=O)c2cc(NC(=O)Nc3ccc4c(c3)OCO4)ccc2O1	5[16.7 µM]	·	·	·	·	52
Fc1ccc(-c2ccc(C3[C@@H]4CN(Cc5cccc(F)c5)C[C@H]3N4)cc2)cc1 (stereo partly drawn)	·	·	·	·	·	27
Cc1noc(C)c1NC(=O)N(C)C[C@H]1OCCCC[C@@H](C)Oc2ccc(NS(=O)(=O)c3ccccc3)cc2C(=O)N([C@H](C)CO)C[C@H]1C	-22[16.7 µM]	·	·	·	·	-30
O=S(=O)(/C=C/C=C/S(=O)(=O)c1ccccc1)c1ccccc1	-195	17	0	-20	2	117*
CN(C)CCn1c2ccccc2c2nc3ccc([N+](=O)[O-])cc3cc21	37	·	35	12	·	76*
CCC(=O)N[C@@H]1CC[C@@H](CC(=O)NCc2ccccc2OC)O[C@@H]1CO	-1[16.7 µM]	·	·	·	·	-32
C[C@@H]1CCCCO[C@@H](CN(C)C(=O)Nc2ccc(C(F)(F)F)cc2)[C@H](C)CN([C@H](C)CO)C(=O)c2cc(NS(=O)(=O)c3ccccc3)ccc2O1	14[16.7 µM]	·	·	·	·	84*
O=C(c1ccccc1)c1ccc(OCC(O)CN2CCN(S(=O)(=O)N3CCCCC3)CC2)cc1 (stereo not drawn)	60*	5	12	-2	-2	·
C[C@H]1CCCCO[C@H](CN(C)Cc2ccc(Cl)c(Cl)c2)[C@@H](C)CN([C@@H](C)CO)C(=O)c2cc(NC(=O)CCC(F)(F)F)ccc2O1	79*[16.7 µM]	·	·	·	·	41
Cc1ccc(-n2nc(C)c(NC(=O)CCl)c2C)cc1C	-117	-6	0	48*	-14	112*
COc1ccc2c3c(n(C)c2c1)[C@H](CO)N(C(=O)C1CC1)CC31CCN(C(=O)c2ccncc2)CC1	·	·	·	·	·	-2
Cc1ccc(NC(=O)c2nc[nH]c2C(=O)NCCCCNC(=O)c2[nH]cnc2C(=O)Nc2ccc(C)cc2)cc1	50	3	2	-6	5	80*
CCOC1=C2[C@H](c3ccccc3)N(S(=O)(=O)c3ccc(C)cc3)[C@H](C(C)C)[C@H]2C(C#N)(C#N)C(C#N)(C#N)C1	107*	·	·	·	·	28
COc1ccc(S(=O)(=O)/N=C2/NC(=O)/C(=C/c3ccco3)S2)cc1	·	-1	4	1	-16	70*
C[C@@H]1CCCCO[C@@H](CN(C)C(=O)CCC(F)(F)F)[C@@H](C)CN([C@@H](C)CO)C(=O)c2cc(NS(C)(=O)=O)ccc2O1	-1[16.7 µM]	·	·	·	·	-15
C[C@@H]1CN([C@H](C)CO)S(=O)(=O)c2ccc(-c3ccc(F)cc3)cc2O[C@@H]1CN(C)C(=O)C1CCC1	17[16.7 µM]	·	·	·	·	·
Cc1ccccc1NC1=C/C(=N\S(=O)(=O)c2cccs2)c2ccccc2C1=O	121*	3	20	-23	-14	110*
N#CC(Cc1ccccc1OC(F)F)c1nc2ccccc2[nH]1 (stereo not drawn)	·	3	-4	1	10	76*
COc1cccc(C(=O)Nc2ccc3c(c2)C(=O)N(C)[C@H]2CC[C@H](CC(=O)NCC(F)(F)F)O[C@H]2CO3)c1	26[16.7 µM]	·	·	·	·	1
COc1ccccc1S(=O)(=O)N[C@H]1CC[C@H](CC(=O)NCc2cc(F)cc(F)c2)O[C@H]1CO	·	·	·	·	·	-1
C[C@@H]1CN([C@@H](C)CO)C(=O)c2cc(NC(=O)Cc3ccccc3)ccc2O[C@@H](C)CCCCO[C@@H]1CN(C)Cc1ccc(C(=O)O)cc1	0[16.7 µM]	·	·	·	·	2
CC(C)(CNC(=O)c1cccc(S(=O)(=O)N2CCCCC2)c1)N1CCOCC1	63*	·	·	1	·	8
N#CC1=C(N)N2C(=C(C#N)C1c1cccc(Br)c1)Nc1ccccc12 (stereo not drawn)	65*	7	-8	-10	0	-8
SMILES	Env fusion inh	Rtt109 HAT inh	Arr AP2 block	N-glyco inh	PfHsp90 set2	PAX8 reporter
C[C@H]1CN([C@@H](C)CO)C(=O)c2c(c3ccccc3n2C)-c2ccccc2CO[C@@H]1CN(C)C(=O)Cc1ccccc1	59*[16.7 µM]	·	·	·	·	13
CCCS(=O)(=O)NC(=O)C1(C)CCN(C(=O)COc2ccc(Cl)cc2Cl)C1 (stereo not drawn)	56*	·	·	2	·	-1
C=CCOC(=O)c1oc(COC[C@@H](NC(=O)N(C)Cc2ccccc2)c2ccccc2)c(C(=O)OC)c1C(=O)OC	12[16.7 µM]	·	·	·	·	-6
COc1cc(OC)c(-c2nnc3n(CCc4ccccc4)c(=O)c4ccccc4n23)cc1OC	41	·	·	·	·	·
COc1ccc2c3c(n(C)c2c1)[C@@H](CO)N(CC1CC1)CC31CCN(C(=O)CN(C)C)CC1	·	·	·	·	·	-34
Oc1ccc(F)c2cccnc12	2	-3	36	1	27	94*
O=C(C1CCC1)N1CC2(C1)[C@H](c1ccccc1)[C@@H](CO)N2Cc1cncnc1	-31[16.7 µM]	·	·	·	·	-5
Cc1cc(Cl)c(S(=O)(=O)N2CCCC2)cc1OCC(=O)NC1CCCCC1	78*	-2	-1	-7	·	4
N#C/C(=C\c1ccc([N+](=O)[O-])o1)C(=O)Nc1ccc(F)cc1	5	-1	10	?	106*	13
Cc1ccc(S(=O)(=O)Nc2ccc3c(c2)C(=O)N([C@@H](C)CO)C[C@H](C)[C@@H](CN(C)S(=O)(=O)c2ccccc2)OCCCC[C@H](C)O3)cc1	31[16.7 µM]	·	·	·	·	57
CNC[C@@H]1Oc2ncc(C3=CCCC3)cc2C(=O)N([C@H](C)CO)C[C@@H]1C	-2[16.7 µM]	·	·	·	·	·
O=C(C[C@@H]1C=C[C@@H](NC(=O)c2ccccc2)[C@@H](CO)O1)NCc1ccncn1	0[16.7 µM]	·	·	·	·	-2
C[C@@H]1CCCCO[C@H](CN(C)C(=O)c2ccccc2)[C@@H](C)CN([C@H](C)CO)C(=O)c2cc(NS(C)(=O)=O)ccc2O1	-4[16.7 µM]	·	·	·	·	-6
C[C@@H]1CCCCO[C@H](CN(C)S(=O)(=O)c2cccs2)[C@@H](C)CN([C@@H](C)CO)C(=O)c2cc(NS(=O)(=O)c3ccc(Cl)cc3)ccc2O1	-1[16.7 µM]	·	·	·	·	68*
O=[N+]([O-])c1cc(/C=N/O)ccc1Oc1ccccc1Cl	-14	-1	-7	1	106*	-33
C[C@H](CO)N1C[C@H](C)[C@H](CN(C)C(=O)Nc2ccc3c(c2)OCO3)Oc2ccc(NC(=O)Nc3ccc(C(F)(F)F)cc3)cc2CC1=O	2[16.7 µM]	·	·	·	·	-19
CCOc1ccc(/C=C/C(=O)c2cc(Br)ccc(=O)c2O)cc1	64*	-5	-2	3	21	-15
